Laboratory results: paper PMC11909909 (BMC Pharmacology & Toxicology, 2025)

Key:
[1] = tested on: coagulation parameters (PT, PTA, APTT, TT); assay: Coagulation parameters; format: in vivo, healthy Chinese subjects; conditions: for PT / TT / APTT / PTA: mean ± SD
[2] = Pharmacokinetics after a single 150 mg oral dose, fasting or postprandial; format: in vivo, healthy Chinese subjects
Summary of the method: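 Healthy volunteers, 50 per fasting or fed trial, in a randomized two-sequence (TRTR/RTRT), four-period, fully replicated crossover with a 7-day washout. Each dose was one 150 mg capsule with 240 mL warm boiled water, given fed after a ~950 kcal high-fat meal. 18 venous samples per period to 48 h in precooled EDTA-K2 tubes, spun 1700g 10 min 4 °C, plasma stored ≤−60 °C. Total-dabigatran range 1.000–300.0 ng/mL; parameters per subject.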

CCCCCCOC(=O)N=C(N)c1ccc(NCc2nc3cc(C(=O)N(CCC(=O)OCC)c4ccccn4)ccc3n2C)cc1 [dabigatran etexilate]
change of TT values after administration ([1]; both fasting and postprandial): increased more significantly
PT ([1]; fasting, fourth periodicity, n = 48, screening 13.01 ± 0.490): 13.07 ± 0.488 s
TT ([1]; fasting, fourth periodicity, n = 48, screening 17.71 ± 0.880): 20.73 ± 2.099 s
APTT ([1]; fasting, fourth periodicity, n = 48, screening 36.22 ± 3.090): 36.61 ± 3.352 s
PTA ([1]; fasting, fourth periodicity, n = 48, screening 101.7 ± 7.960): 101.2 ± 8.167%
PT ([1]; fasting, second periodicity, n = 50, screening 13.01 ± 0.490): 12.89 ± 0.475 s
TT ([1]; fasting, second periodicity, n = 50, screening 17.71 ± 0.880): 19.58 ± 1.976 s
APTT ([1]; fasting, second periodicity, n = 50, screening 36.22 ± 3.090): 36.71 ± 3.947 s
PTA ([1]; fasting, second periodicity, n = 50, screening 101.7 ± 7.960): 104.4 ± 8.741%
PT ([1]; postprandial, fourth periodicity, n = 50, screening 12.62 ± 0.570): 12.82 ± 0.479 s
TT ([1]; postprandial, fourth periodicity, n = 50, screening 17.63 ± 0.940): 21.30 ± 2.537 s
APTT ([1]; postprandial, fourth periodicity, n = 50, screening 36.25 ± 2.860): 36.22 ± 2.746 s
PTA ([1]; postprandial, fourth periodicity, n = 50, screening 108.9 ± 10.58): 105.5 ± 8.808%
PT ([1]; postprandial, second periodicity, n = 50, screening 12.62 ± 0.570): 13.14 ± 0.504 s
TT ([1]; postprandial, second periodicity, n = 50, screening 17.63 ± 0.940): 20.78 ± 2.490 s
APTT ([1]; postprandial, second periodicity, n = 50, screening 36.25 ± 2.860): 36.06 ± 2.660 s
PTA ([1]; postprandial, second periodicity, n = 50, screening 108.9 ± 10.58): 100.2 ± 8.297%

[H]/N=C(/N)c1ccc(NCc2nc3cc(C(=O)N(CCC(=O)O)c4ccccn4)ccc3n2C)cc1 [dabigatran]
Tmax ([2]; after a high-fat meal, median, both formulations): 4 h
Tmax ([2]; human, plasma, oral, 150 mg): 2.5 h
